Experimental data as given in the M2OR odorant receptor database.

Legend:
Conditions in all cases: stereoisomer not certain
[1] = biological target: T1, OR10J5 (Homo sapiens) (UniProt Q8NHC4)
T1 sequence (whole entry): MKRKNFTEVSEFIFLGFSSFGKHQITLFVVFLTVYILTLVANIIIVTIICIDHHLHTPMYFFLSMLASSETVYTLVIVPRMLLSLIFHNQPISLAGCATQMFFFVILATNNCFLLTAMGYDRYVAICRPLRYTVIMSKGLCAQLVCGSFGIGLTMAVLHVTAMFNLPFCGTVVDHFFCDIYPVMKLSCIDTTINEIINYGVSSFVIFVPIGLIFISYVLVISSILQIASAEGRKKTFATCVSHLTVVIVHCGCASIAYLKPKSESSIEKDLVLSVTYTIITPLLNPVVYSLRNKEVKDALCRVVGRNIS
Summary of the method: (§1)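 Transient luciferase assays in mammalian cell lines were common, though methods varied by source. The values come from published papers and their supplementary material, with extra details from the original authors when needed. Responsive refers to a measured signal the original authors judged statistically different from baseline, and non-responsive (inactive) to the remainder.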

[2] = biological target: T2, OR10H4 (Homo sapiens) (UniProt Q8NGA5)
T2 sequence (whole entry): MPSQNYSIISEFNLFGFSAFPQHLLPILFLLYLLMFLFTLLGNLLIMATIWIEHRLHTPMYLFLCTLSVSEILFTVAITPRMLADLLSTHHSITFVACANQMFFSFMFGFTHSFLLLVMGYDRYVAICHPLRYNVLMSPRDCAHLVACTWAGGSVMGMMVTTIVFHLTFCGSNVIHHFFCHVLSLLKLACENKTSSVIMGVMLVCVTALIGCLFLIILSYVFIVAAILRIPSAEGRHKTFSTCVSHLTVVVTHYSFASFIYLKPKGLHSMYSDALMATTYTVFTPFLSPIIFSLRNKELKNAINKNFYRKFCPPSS
Summary of the method: as §1

[3] = biological target: T3, OR10H5 (Homo sapiens) (UniProt Q8NGA6)
T3 sequence (whole entry): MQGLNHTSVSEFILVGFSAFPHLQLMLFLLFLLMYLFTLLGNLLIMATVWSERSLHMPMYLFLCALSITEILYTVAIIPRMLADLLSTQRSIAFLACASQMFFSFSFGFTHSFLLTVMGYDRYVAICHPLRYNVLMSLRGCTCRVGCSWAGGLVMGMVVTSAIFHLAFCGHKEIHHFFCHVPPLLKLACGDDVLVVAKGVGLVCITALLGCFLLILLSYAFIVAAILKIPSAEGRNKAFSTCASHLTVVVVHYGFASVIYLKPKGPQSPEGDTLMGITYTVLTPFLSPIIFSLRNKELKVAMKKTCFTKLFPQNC
Summary of the method: as §1

[4] = biological target: T4, OR10J3 (Homo sapiens) (UniProt Q5JRS4)
T4 sequence (whole entry): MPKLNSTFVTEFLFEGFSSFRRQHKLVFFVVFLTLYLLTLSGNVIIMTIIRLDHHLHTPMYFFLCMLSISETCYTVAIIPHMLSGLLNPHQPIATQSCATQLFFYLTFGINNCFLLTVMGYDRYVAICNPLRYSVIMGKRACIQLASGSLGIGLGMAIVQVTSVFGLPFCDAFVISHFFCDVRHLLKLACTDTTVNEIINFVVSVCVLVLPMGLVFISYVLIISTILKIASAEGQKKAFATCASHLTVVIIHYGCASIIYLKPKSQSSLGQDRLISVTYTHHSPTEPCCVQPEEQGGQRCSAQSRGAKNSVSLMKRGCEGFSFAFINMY
Summary of the method: as §1

[5] = biological target: OR10J4 (Homo sapiens) (UniProt P0C629)
OR10J4 (Homo sapiens), sequence (P0C629 whole entry F198I): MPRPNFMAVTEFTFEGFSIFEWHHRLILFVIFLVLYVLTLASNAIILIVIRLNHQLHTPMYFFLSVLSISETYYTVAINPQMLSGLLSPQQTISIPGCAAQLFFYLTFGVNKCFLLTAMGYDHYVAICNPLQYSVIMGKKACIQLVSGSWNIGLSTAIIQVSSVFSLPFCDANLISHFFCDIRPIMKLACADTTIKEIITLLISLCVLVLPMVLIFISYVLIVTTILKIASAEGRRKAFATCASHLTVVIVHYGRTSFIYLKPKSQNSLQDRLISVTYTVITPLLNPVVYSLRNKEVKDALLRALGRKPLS
Summary of the method: as §1

[6] = biological target: T5, OR10K1 (Homo sapiens) (UniProt Q8NGX5)
T5 sequence (whole entry): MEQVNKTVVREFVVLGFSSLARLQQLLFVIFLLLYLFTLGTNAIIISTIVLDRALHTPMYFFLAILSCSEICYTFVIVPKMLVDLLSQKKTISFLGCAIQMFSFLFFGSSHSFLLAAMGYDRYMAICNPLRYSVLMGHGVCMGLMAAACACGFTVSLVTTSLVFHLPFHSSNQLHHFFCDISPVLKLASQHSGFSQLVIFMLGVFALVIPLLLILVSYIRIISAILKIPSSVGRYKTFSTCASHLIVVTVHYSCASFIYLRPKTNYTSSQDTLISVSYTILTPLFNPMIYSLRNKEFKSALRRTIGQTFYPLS
Summary of the method: as §1

[7] = biological target: T6, OR10K2 (Homo sapiens) (UniProt Q6IF99)
T6 sequence (whole entry): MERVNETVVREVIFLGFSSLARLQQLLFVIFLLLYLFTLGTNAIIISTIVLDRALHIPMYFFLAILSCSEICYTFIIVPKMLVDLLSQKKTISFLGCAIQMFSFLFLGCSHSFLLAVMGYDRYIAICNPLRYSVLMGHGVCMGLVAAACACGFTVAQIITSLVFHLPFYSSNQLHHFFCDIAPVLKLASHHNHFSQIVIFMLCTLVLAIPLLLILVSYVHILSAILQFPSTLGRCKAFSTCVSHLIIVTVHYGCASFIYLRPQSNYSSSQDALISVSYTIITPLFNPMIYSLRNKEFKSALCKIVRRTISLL
Summary of the method: as §1

[8] = biological target: T7, OR10P1 (Homo sapiens) (UniProt Q8NGE3)
T7 sequence (whole entry): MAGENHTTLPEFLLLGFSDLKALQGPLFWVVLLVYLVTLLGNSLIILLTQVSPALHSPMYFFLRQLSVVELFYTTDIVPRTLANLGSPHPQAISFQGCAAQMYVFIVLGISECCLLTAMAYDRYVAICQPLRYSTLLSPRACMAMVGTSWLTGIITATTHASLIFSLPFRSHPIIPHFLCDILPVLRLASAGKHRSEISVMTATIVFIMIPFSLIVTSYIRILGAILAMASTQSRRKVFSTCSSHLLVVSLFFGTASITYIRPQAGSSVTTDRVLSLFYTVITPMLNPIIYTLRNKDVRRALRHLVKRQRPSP
Summary of the method: as §1

[9] = biological target: T8, OR10Q1 (Homo sapiens) (UniProt Q8NGQ4)
T8 sequence (whole entry): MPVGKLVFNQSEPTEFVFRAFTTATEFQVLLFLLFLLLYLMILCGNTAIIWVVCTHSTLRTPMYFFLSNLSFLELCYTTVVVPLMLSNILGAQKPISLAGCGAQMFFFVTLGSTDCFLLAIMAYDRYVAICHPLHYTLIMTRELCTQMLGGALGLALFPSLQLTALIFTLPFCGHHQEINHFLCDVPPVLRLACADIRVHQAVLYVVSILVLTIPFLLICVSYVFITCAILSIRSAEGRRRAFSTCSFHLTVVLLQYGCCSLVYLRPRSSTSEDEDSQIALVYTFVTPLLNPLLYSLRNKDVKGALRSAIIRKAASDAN
Summary of the method: as §1

[10] = biological target: T9, OR10R2 (Homo sapiens) (UniProt Q8NGX6)
T9 sequence (whole entry): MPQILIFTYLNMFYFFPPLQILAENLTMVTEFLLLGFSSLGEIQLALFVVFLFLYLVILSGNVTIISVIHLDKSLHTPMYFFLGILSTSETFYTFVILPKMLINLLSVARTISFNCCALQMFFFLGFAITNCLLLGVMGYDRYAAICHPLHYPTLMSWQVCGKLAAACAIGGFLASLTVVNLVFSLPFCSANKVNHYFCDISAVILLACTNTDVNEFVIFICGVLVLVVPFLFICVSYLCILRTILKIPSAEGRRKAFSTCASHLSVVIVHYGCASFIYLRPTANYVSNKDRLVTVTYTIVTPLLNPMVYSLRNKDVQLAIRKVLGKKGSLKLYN
Summary of the method: as §1

[11] = biological target: T10, OR10S1 (Homo sapiens) (UniProt Q8NGN2)
T10 sequence (whole entry): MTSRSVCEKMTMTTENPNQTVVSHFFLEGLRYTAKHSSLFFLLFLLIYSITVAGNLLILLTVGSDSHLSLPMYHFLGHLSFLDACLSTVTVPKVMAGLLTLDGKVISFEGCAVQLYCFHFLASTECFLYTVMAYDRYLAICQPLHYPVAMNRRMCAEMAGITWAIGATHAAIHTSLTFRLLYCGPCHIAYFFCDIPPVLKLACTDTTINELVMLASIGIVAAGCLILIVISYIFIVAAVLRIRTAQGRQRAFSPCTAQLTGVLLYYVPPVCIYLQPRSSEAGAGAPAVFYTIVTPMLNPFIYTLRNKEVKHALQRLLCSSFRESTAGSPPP
Summary of the method: as §1

[12] = biological target: T11, OR10T2 (Homo sapiens) (UniProt Q8NGX3)
T11 sequence (whole entry): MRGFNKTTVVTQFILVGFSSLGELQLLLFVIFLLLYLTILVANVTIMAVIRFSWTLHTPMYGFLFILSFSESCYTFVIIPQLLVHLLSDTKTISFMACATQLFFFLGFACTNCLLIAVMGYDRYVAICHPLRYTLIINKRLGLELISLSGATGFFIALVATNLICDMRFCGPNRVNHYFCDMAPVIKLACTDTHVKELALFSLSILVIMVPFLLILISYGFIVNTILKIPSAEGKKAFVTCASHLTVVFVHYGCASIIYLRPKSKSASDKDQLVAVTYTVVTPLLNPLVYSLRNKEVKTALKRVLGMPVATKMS
Summary of the method: as §1

[13] = biological target: T12, OR10V1 (Homo sapiens) (UniProt Q8NGI7)
T12 sequence (whole entry): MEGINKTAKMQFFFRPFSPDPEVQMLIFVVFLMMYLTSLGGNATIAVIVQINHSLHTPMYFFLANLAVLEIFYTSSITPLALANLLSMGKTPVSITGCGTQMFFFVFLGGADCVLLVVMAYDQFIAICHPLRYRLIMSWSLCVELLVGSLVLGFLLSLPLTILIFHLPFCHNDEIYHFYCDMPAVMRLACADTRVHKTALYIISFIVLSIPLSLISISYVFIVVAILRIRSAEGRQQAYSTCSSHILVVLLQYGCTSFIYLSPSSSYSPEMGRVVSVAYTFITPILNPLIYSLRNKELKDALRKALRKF
Summary of the method: as §1

[14] = biological target: T13, OR10W1 (Homo sapiens) (UniProt Q8NGF6)
T13 sequence (whole entry): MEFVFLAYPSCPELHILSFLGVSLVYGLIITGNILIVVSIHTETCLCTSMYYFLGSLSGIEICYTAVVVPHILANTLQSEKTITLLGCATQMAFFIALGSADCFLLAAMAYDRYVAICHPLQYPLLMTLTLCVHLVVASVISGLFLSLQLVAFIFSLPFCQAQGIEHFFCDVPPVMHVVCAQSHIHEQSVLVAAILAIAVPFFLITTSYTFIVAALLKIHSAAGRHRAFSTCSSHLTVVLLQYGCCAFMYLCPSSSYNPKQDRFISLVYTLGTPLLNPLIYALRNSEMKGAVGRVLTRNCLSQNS
Summary of the method: as §1

[15] = biological target: T14, OR10X1 (Homo sapiens) (UniProt Q8NGY0)
T14 sequence (whole entry): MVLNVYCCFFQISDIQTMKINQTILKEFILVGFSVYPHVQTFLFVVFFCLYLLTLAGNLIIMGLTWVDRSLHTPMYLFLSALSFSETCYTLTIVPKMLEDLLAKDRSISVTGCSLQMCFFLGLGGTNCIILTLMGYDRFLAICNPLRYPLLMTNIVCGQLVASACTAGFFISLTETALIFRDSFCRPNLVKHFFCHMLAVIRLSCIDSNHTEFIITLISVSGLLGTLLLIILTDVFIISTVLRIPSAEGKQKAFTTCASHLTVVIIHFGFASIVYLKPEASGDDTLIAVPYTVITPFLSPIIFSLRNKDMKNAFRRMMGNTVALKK
Summary of the method: as §1

[16] = biological target: T15, OR10Z1 (Homo sapiens) (UniProt Q8NGY1)
T15 sequence (whole entry): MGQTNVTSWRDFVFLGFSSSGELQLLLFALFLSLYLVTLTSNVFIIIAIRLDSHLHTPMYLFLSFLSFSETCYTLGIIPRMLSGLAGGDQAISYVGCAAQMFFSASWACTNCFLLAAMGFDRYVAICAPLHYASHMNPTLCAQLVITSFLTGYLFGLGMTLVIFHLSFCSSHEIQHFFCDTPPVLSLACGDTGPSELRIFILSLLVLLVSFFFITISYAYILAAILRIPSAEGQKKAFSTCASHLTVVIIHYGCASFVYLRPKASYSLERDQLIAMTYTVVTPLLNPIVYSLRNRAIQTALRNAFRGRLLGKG
Summary of the method: as §1

[17] = biological target: T16, OR11A1 (Homo sapiens) (UniProt Q9GZK7)
T16 sequence (whole entry): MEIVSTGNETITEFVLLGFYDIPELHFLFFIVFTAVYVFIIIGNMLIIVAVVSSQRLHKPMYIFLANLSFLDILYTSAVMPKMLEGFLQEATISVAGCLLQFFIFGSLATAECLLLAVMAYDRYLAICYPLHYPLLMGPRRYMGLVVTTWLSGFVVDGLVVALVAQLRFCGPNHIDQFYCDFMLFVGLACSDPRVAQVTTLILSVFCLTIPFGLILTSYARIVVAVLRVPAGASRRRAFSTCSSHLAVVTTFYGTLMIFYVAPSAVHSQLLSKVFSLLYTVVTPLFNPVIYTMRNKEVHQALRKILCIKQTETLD
Summary of the method: as §1

[18] = biological target: T17, OR11G2 (Homo sapiens) (UniProt Q8NGC1)
T17 sequence (whole entry): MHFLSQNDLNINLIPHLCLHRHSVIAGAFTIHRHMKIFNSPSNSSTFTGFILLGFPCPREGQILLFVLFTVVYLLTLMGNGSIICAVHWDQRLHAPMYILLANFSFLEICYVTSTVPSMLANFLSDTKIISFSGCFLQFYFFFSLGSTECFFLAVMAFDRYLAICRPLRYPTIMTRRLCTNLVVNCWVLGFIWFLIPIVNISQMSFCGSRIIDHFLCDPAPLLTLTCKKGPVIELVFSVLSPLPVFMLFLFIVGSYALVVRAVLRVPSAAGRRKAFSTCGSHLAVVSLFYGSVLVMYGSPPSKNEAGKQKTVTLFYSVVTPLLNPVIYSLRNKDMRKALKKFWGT
Summary of the method: as §1

[19] = biological target: T18, OR11H1 (Homo sapiens) (UniProt Q8NG94)
T18 sequence (whole entry): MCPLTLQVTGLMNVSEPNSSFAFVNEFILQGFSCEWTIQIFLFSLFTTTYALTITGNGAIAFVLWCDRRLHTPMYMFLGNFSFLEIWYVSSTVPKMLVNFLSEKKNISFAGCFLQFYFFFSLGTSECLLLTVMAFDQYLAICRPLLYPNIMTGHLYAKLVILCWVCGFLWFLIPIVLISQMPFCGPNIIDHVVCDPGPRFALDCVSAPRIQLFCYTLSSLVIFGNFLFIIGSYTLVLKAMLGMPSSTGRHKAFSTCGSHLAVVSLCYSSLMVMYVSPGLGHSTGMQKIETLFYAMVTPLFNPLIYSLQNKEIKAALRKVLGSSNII
Summary of the method: as §1

Measured: odorant receptor agonist call

CCCCCC(=O)CC
inactive: [1]

CCCCC(=O)CC
inactive: [1]

CC1CCCCCCCCCCCCC(=O)C1 (stereo unspecified)
inactive: all assays above
